Here are results for 14 molecules from ChEMBL document CHEMBL4359917, “Design, synthesis, and biological evaluation of novel benzodiazepine derivatives as anticancer agents through inhibition of tubulin polymerization in vitro and in vivo” (Eur J Med Chem, 2019).

For one data set, the system named is MDA-MB-231. In words: Antiproliferative activity against human MDA-MB-231 cells assessed as cell growth inhibition measured after 48 hrs by MTT assay. The note with it: MDA-MB-231, 48 h. The format is functional, cell-based. An outline of the steps: (§1)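 Cancer cell lines exposed to compounds for 48 h; viability read by MTT assay. IC50 reported as mean ± SD from at least three independent experiments.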

A further data set relates to HepG2. In words: Antiproliferative activity against human HepG2 cells assessed as cell growth inhibition measured after 48 hrs by MTT assay. The format is functional, cell-based. The settings on record: HepG2, 48 h. Summed up: as §1
A general note: Tetrazolium dyes change colour on reduction, which living cells bring about.

For another data set, the system named is HeLa. Briefly: Antiproliferative activity against human HeLa cells assessed as cell growth inhibition measured after 48 hrs by MTT assay. The format is functional, cell-based. Summed up: as §1
The subject of data set [1] is A549. Briefly: Antiproliferative activity against human A549 cells assessed as cell growth inhibition measured after 48 hrs by MTT assay. The format is functional, cell-based. The settings on record: A549, 48 h. An outline of the steps: as §1
The next data set relates to HCT-116. Briefly: Antiproliferative activity against human HCT116 cells assessed as cell growth inhibition measured after 48 hrs by MTT assay. The format is functional, cell-based. The note with it: HCT-116, 48 h. Summed up: as §1
For data set [2], the system named is A549. In words: Antitumour activity against human A549 cells xenografted in BALB/c nude mouse assessed as tumour growth inhibition at 30 mg/kg, ip administered every other day measured at day 26 by electronic caliper method relative to control. The format is functional. The settings on record: 624 h, read-out: GI. On the technique in general: In xenograft studies the graft and the host belong to different species.

The nature of data set [3]: Solubility of compound in water. The format is physicochemical. The settings on record: buffer.
Data set [4] relates to A549. In words: Antitumour activity against human A549 cells xenografted in BALB/c nude mouse assessed as tumour volume at 30 mg/kg, ip administered every other day measured at day 26 by electronic caliper method (reference value: 2006.37 mm3). The format is functional.
Data set [5] concerns A549. In words: Antitumour activity against human A549 cells xenografted in BALB/c nude mouse assessed as tumour weight at 30 mg/kg, ip administered every other day measured at day 26 by electronic caliper method (reference value: 1.894 g). The format is functional.
Data set [6] can be described thus: Toxicity in BALB/c nude mouse xenografted with human A549 cells assessed as effect on body weight at 30 mg/kg, ip administered every other day measured for 26 days. The format is organism-based. The settings on record: in vivo, 624 h.
The nature of data set [7]: Metabolic stability in Sprague-Dawley rat liver microsomes assessed as parent compound remaining after 150 mins in presence of NADPH by HPLC-UV-MS analysis. The format is ADME, Microsome. An outline of the steps:
(§2)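 Compound incubated with rat liver microsomes in buffer containing an NADPH regenerating system. Percentage of parent remaining was determined at time points up to 180 min, and half-life was derived.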
In general terms: Microsomes from liver hold many membrane-bound enzymes, among them those of drug oxidation.

A short description of data set [8]: Metabolic stability in Sprague-Dawley rat liver microsomes assessed as parent compound remaining after 30 mins in presence of NADPH by HPLC-UV-MS analysis. The format is ADME, Microsome. The note with it: read-out: Stability. Summed up:
as §2

Data set [9] can be described thus: Metabolic stability in Sprague-Dawley rat liver microsomes assessed as parent compound remaining after 120 mins in presence of NADPH by HPLC-UV-MS analysis. The note with it: read-out: Stability. The format is ADME, Microsome. Summed up:
as §2

Data set [10] can be described thus: Metabolic stability in Sprague-Dawley rat liver microsomes assessed as parent compound remaining after 90 mins in presence of NADPH by HPLC-UV-MS analysis. The format is ADME, Microsome. The note with it: read-out: Stability. Summed up:
as §2

Data set [11] in a line: Metabolic stability in Sprague-Dawley rat liver microsomes assessed as parent compound remaining after 60 mins in presence of NADPH by HPLC-UV-MS analysis. The format is ADME, Microsome. The note with it: read-out: Stability. An outline of the steps:
as §2

Data set [12] is described as follows: Half-life in Sprague-Dawley rat liver microsomes in presence of NADPH by HPLC-UV-MS analysis. The format is ADME, Microsome. Summed up: as §2
A short description of another data set: in vitro. The settings on record: Sprague-Dawley, rat, liver microsomes.

One may read the IC50 as the concentration that gives 50% inhibition. As to `COc1ccc2c(c1O)NC(=O)CN=C2c1cc(OC)c(OC)c(SC)c1`, the IC50 in the data set on MDA-MB-231 was 24.7 nM; in the data set with HepG2, 14.2 nM; in the data set on HeLa, 16.5 nM; in the data set with A549 [1] it was 18.7 nM; in the data set with HCT-116, 10.8 nM.

With `COc1cc(C2=NCC(=O)Nc3c2ccc(OC)c3OP(=O)([O-])[O-])cc([Se]C)c1OC.[Na+].[Na+]`, in the data set with A549 [2], the inhibition in vivo at 30 mg/kg worked out at 89.3%. In addition, in [3], the solubility entry is given as “Soluble”. Besides, the Activity with A549 [4] was 215.2 mm3; with A549 [5] it was 0.201 g; in [6], “Non-Toxic”.

Turning to `COc1cc(C2=NCC(=O)Nc3c2ccc(OC)c3OP(=O)([O-])[O-])cc(SC)c1OC.[Na+].[Na+]`, the inhibition in vivo at 30 mg/kg in the data set with A549 [2] was 79.3%. Moreover, in [3], the solubility entry is on record as “Soluble”. Also, the Activity in the data set with A549 [4] is given as 369.25 mm3; in the data set with A549 [5] it was 0.373 g; in data set [6] it was “Non-Toxic”.

For the molecule `COc1ccc(/C=C\c2cc(OC)c(OC)c(OC)c2)cc1OP(=O)([O-])[O-].[Na+].[Na+]` [FOSBRETABULIN DISODIUM], the inhibition in vivo at 30 mg/kg with A549 [2] is 52.8%. Moreover, the Activity came to 984.86 mm3 with A549 [4] and 0.879 g in the data set with A549 [5].

Turning to `COc1cc(C2=NCC(=O)Nc3c2ccc(OC)c3OP(=O)([O-])[O-])cc(OC)c1OC.[Na+].[Na+]`, in the data set on A549 [2], the inhibition in vivo at 30 mg/kg worked out at 77.7%. The Activity turned out to be 408.17 mm3 in the data set with A549 [4] and 0.415 g in the data set on A549 [5].

On to `COc1ccc2c(c1O)NC(=O)CN=C2c1cc(OC)c(OC)c(N(C)C)c1`, for which the IC50 in the data set on MDA-MB-231 turned out to be 91 nM; in the data set on HepG2, 52 nM; in the data set on HeLa, 54.9 nM; in the data set with A549 [1], 66.2 nM; in the data set on HCT-116 it was 53 nM.

With `COc1ccc2c(c1O)NC(=O)CN=C2c1cc2c(c(OC)c1)OC(C)(C)C=C2`, the IC50 with MDA-MB-231 was determined as 69 nM; in the data set with HepG2, 30.5 nM; in the data set on HeLa, 34.7 nM; in the data set on A549 [1], 56.2 nM; in the data set with HCT-116, 13.9 nM.

In general, half-life refers to the time in which the quantity being followed falls by half. For the molecule `COc1ccc(/C=C\c2cc(OC)c(OC)c(OC)c2)cc1O` [COMBRETASTATIN A4], in data set [7] (microsomes, 2.5 h), the Stability result is “Unstable”. Also, the remaining at 0.5 h in data set [8] amounted to 66.3%. Moreover, the remaining at 2 h in [9] was 17.9%. Also, the remaining at 1.5 h in data set [10] was found to be 21.6%. Besides, the remaining at 1 h in [11] amounted to 36.4%. Besides, in [12], the half-life was under 1 h.

Regarding `COc1ccc2c(c1O)NC(=O)CN=C2c1ccc(OC)c2c1OC(C)(C)C=C2`, the IC50 with MDA-MB-231 amounted to 3710 nM; with HepG2, 4590 nM; with HeLa, 1870 nM; with A549 [1] it was 433 nM; in the data set on HCT-116, 207 nM.

With `COc1ccc2c(c1O)NC(=O)CN=C2c1cc(OC)c(OC)c(OC)c1`, the IC50 with MDA-MB-231 was 54.6 nM; in the data set with HepG2 it was 15.7 nM; with HeLa, 18.1 nM; with A549 [1] it was 9.15 nM; with HCT-116, 16.6 nM. In data set [7] (Sprague-Dawley, liver microsomes, read-out: Stability), the remaining at 2.5 h is 55.2%. For the same molecule, in data set [8], the remaining at 0.5 h was determined as 94.3%. Also, the remaining at 2 h in data set [9] amounted to 65.3%. In [10], the remaining at 1.5 h is 76.2%. The remaining at 1 h in data set [11] was determined as 85.5%. Also, the remaining at 3 h in the data set “in vitro” worked out at 49.9%. In data set [12], the half-life is 2.62 h.

Regarding `COc1cc(-c2c(C)c(=O)[nH]c3c(O)c(OC)ccc23)cc(SC)c1OC`, the IC50 with MDA-MB-231 came out at 133 nM; in the data set with HepG2, 303 nM; in the data set with HeLa, 158 nM; with A549 [1] it was 86 nM; with HCT-116, 229 nM.

Turning to `COc1cc(-c2cc(=O)[nH]c3c(O)c(OC)ccc23)cc(SC)c1OC`, the IC50 with MDA-MB-231 is 70 nM; in the data set with HepG2, 51.7 nM; with HeLa, 35.5 nM; in the data set with A549 [1] it was 61.8 nM; with HCT-116, 28.8 nM.

For `COc1ccc2c(c1O)NC(=O)C(C)N=C2c1cc(OC)c(OC)c(SC)c1` (centres undefined), the IC50 in the data set on MDA-MB-231 was 295 nM; with HepG2, 295 nM; in the data set on HeLa, 1070 nM; in the data set on A549 [1] it was 93 nM; in the data set on HCT-116, 89 nM.

As to `COc1cc(-c2cc(=O)[nH]c3c(O)c(OC)ccc23)cc([Se]C)c1OC`, the IC50 in the data set with MDA-MB-231 amounted to 69 nM; in the data set with HepG2, 22 nM; in the data set with HeLa, 51.7 nM; in the data set with A549 [1], 60.7 nM; in the data set on HCT-116, 124 nM.
